# Measured values of several laboratories.
# Protocols differ between the studies behind these lines. pEC50, pIC50: −log10 of the molar value.
# Effect on: cell growth or viability
Compound,cell line,technique,tested at,time,measurement,value
FC(F)(F)c1cc(OCc2cc(-c3ccccc3)no2)c2ccccc2n1,LN-229,MTS,,72 h,pIC50,4.49
Cc1c(Cl)c(=O)oc2cc(OCCCCSC#N)ccc12,MIA PaCa-2,SRB,,,GI50,8.2 µM
Cc1ncsc1-c1ccc([C@@H](C)NC(=O)[C@H]2C[C@H](O)CN2C(=O)[C@H](NC(=O)CCCCNC(=O)C23CC4CC(CC(Cn5ncc(-c6ccc(N7CCc8cccc(C(=O)Nc9nc%10ccccc%10s9)c8C7)nc6C(=O)O)c5C)(C4)C2)C3)C(C)(C)C)cc1,MOLT-4,MTS,,48 h,pIC50,< 6.00
Nc1nc(S)nc(O)c1N=Cc1cn(-c2ccccc2)nc1-c1ccc([N+](=O)[O-])cc1,Jurkat,,,48 h,CC50,> 40 µM
Cc1ncsc1-c1ccc([C@H](C)NC(=O)[C@@H]2C[C@@H](O)CN2C(=O)[C@@H](NC(=O)CCCCCC(=O)N2CCN(CC[C@H](CSc3ccccc3)Nc3ccc(S(=O)(=O)NC(=O)c4ccc(N5CCN(CC6=C(c7ccc(Cl)cc7)CCC(C)(C)C6)CC5)cc4)cc3S(=O)(=O)C(F)(F)F)CC2)C(C)(C)C)cc1,MOLT-4,MTS,,48 h,pIC50,7.11
Cc1nc(NC(=O)N2CCC[C@H]2C(N)=O)sc1-c1ccnc(C(C)(C)C(F)(F)F)c1,TCC-SUP,ATP luminescence,,5 days,pEC50,5.51
Nc1nc(S)nc(O)c1N=Cc1cn(-c2ccccc2)nc1-c1ccc(Cl)cc1,Jurkat,,,48 h,CC50,> 20 µM
Cc1ncsc1-c1ccc([C@H](C)NC(=O)[C@@H]2C[C@@H](O)CN2C(=O)[C@@H](NC(=O)CCCCCCCCCCS(=O)(=O)NC(=O)c2nc(N3CCc4cccc(C(=O)Nc5nc6ccccc6s5)c4C3)ccc2-c2cnn(CC34CC5CC(CC(C5)C3)C4)c2C)C(C)(C)C)cc1,MOLT-4,MTS,,48 h,pIC50,7.47
COc1ccc(-c2nn(-c3ccccc3)cc2C=Nc2c(N)nc(S)nc2O)cc1,Jurkat,,,48 h,CC50,17.3 µM
Cc1nc(Nc2ncc(C(=O)Nc3c(C)cccc3Cl)s2)cc(N2CC[C@H](O)C2)n1,Jurkat,ATP luminescence,10 µM,72 h,inhibition,47%
N#CSCCCCOc1ccc2c(-c3ccccc3)cc(=O)oc2c1,MIA PaCa-2,SRB,,,GI50,28 µM
Cc1ncsc1-c1ccc([C@H](C)NC(=O)[C@@H]2C[C@@H](O)CN2C(=O)[C@@H](NC(=O)CCCCS(=O)(=O)NC(=O)c2nc(N3CCc4cccc(C(=O)Nc5nc6ccccc6s5)c4C3)ccc2-c2cnn(CC34CC5CC(CC(C5)C3)C4)c2C)C(C)(C)C)cc1,MOLT-4,MTS,,48 h,pIC50,8.08
O=C(C[C@@H](C(F)F)n1ccc(F)n1)N1CCC(O)(Cn2cnc3c(cnn3-c3ccc(F)cc3)c2=O)CC1,LNCaP,CCK-8,0.1235 µM,,viability,18.3%
